Test results reported in ChEMBL document CHEMBL3407342, “Prodrugs of reverse fosmidomycin analogues” (J Med Chem, 2015).

Assays:
[1] = Inhibition of recombinant Plasmodium falciparum IspC using [3,4,5-13C3]1-Deoxy-D-xylulose 5-phosphate substrate by photometric assay
How it was run: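 Pf IspC inhibition values are mean ± SD from nine or more data points, obtained by nonlinear regression analysis.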

Plasmodium falciparum [2] = assay: Antiplasmodial activity against blood stage forms of chloroquine-sensitive Plasmodium falciparum D10 incubated for 3 days by HRP2 detection based ELISA method; type: functional, organism-based; conditions: D10, 72 h
How it was run: (§1)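 Asexual blood-stage P. falciparum kept in continuous culture. Proliferation read by HRP2 ELISA. Each test used 12 serial dilutions. Values are means of at least two independent experiments, each run in duplicate.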

Plasmodium falciparum [3] = assay: Antiplasmodial activity against blood stage forms of chloroquine-sensitive Plasmodium falciparum 3D7 incubated for 3 days by HRP2 detection based ELISA method; type: functional, organism-based; conditions: 3D7, 72 h; how it was run: as §1
HeLa = assay: Cytotoxicity against human HeLa cells; type: cell-based
How it was run: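 HeLa cytotoxicity values are the mean of two duplicate determinations.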

Plasmodium falciparum [4] = assay: Antiplasmodial activity against blood stage forms of multidrug-resistant Plasmodium falciparum Dd2 incubated for 3 days by HRP2 detection based ELISA method; type: functional, organism-based; conditions: Dd2, 72 h; how it was run: as §1
Plasmodium falciparum [5] = assay: Antimalarial activity against Plasmodium falciparum infected in SCID mouse engrafted with human erythrocytes assessed as reduction in parasitemia at 50 mg/kg, po qd for 4 days relative to control; type: functional; parameters: scale not given: the % may be the effect or the level left
How it was run: (§2)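 P. falciparum SCID mouse model with treated groups of 2 mice and a control group of 5. Dosed orally or intraperitoneally once daily on days 3, 4, 5 and 6 after infection. Blood collected on day 4 after the first treatment; parasitized erythrocytes counted as % relative to control.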

[6] = Selectivity index, ratio of IC50 for human HeLa cells to IC50 for blood stage forms of multidrug-resistant Plasmodium falciparum Dd2; type: toxicity, cell-based; conditions: HeLa cells versus blood stage Plasmodium falciparum Dd2, read-out: Ratio IC50
How it was run: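 Index computed as HeLa cell IC50 divided by P. falciparum Dd2 IC50. HeLa values are means of two duplicate determinations.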

Plasmodium falciparum [7] = assay: Antimalarial activity against Plasmodium falciparum infected in SCID mouse engrafted with human erythrocytes assessed as reduction in parasitemia at 13 mg/kg, po qd for 4 days relative to control; type: functional; parameters: scale not given: the % may be the effect or the level left
Plasmodium falciparum [8] = assay: Antimalarial activity against Plasmodium falciparum infected in SCID mouse engrafted with human erythrocytes assessed as reduction in parasitemia at 5 mg/kg, po qd for 4 days relative to control; type: functional; parameters: scale not given: the % may be the effect or the level left
Plasmodium berghei [9] = assay: Antimalarial activity against Plasmodium berghei infected in NMRI mouse assessed as reduction in parasitemia at 30 mg/kg, po qd for 4 days starting 4 hrs post infection measured on 96 hrs post infection relative to control; type: functional; parameters: scale not given: the % may be the effect or the level left
Plasmodium berghei [10] = assay: Antimalarial activity against Plasmodium berghei infected in NMRI mouse assessed as mean survival time at 30 mg/kg, po qd for 4 days starting 4 hrs post infection measured on 96 hrs post infection (reference value: 4 days); type: functional
Plasmodium falciparum [11] = assay: Antimalarial activity against Plasmodium falciparum infected in SCID mouse engrafted with human erythrocytes assessed as reduction in parasitemia at 50 mg/kg, ip qd for 4 days relative to control; type: functional; parameters: scale not given: the % may be the effect or the level left; conditions: route intraperitoneal; how it was run: as §2
Plasmodium berghei [12] = assay: Antimalarial activity against Plasmodium berghei infected in NMRI mouse assessed as mean survival time at 50 mg/kg, ip qd for 4 days starting 4 hrs post infection measured on 96 hrs post infection (reference value: 4 days); type: functional; conditions: route intraperitoneal
How it was run: (§3)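 Standard 4-day Peters test in P. berghei-infected mice. Compounds dissolved or suspended in 70:30 Tween 80/ethanol, then diluted 10× with water. Given at 50 mg/kg once daily, orally or intraperitoneally, at 4, 24, 48 and 72 h postinfection (n = 3 mice per group). Blood collected at 96 h. Mean survival time reported; […].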

Plasmodium berghei [13] = assay: Antimalarial activity against Plasmodium berghei infected in NMRI mouse assessed as mean survival time at 50 mg/kg, po qd for 4 days starting 4 hrs post infection measured on 96 hrs post infection (reference value: 4 days); type: functional; how it was run: as §3
Plasmodium berghei [14] = assay: Antimalarial activity against Plasmodium berghei infected in NMRI mouse assessed as reduction in parasitemia at 50 mg/kg, po qd for 4 days starting 4 hrs post infection measured on 96 hrs post infection relative to control; type: functional; parameters: scale not given: the % may be the effect or the level left
How it was run: (§4)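 Peters 4-day suppressive test in P. berghei-infected mice, 50 mg/kg once daily orally or intraperitoneally at 4, 24, 48 and 72 h after infection. Compound dissolved or suspended in 70:30 Tween 80/ethanol, then diluted 10× with water. Groups of 3 mice. Blood taken on day 4 (96 h). Activity is the difference in mean % parasitaemia between control and treated groups, as a percent of control.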

Plasmodium berghei [15] = assay: Antimalarial activity against Plasmodium berghei infected in NMRI mouse assessed as reduction in parasitemia at 50 mg/kg, ip qd for 4 days starting 4 hrs post infection measured on 96 hrs post infection relative to control; type: functional; parameters: scale not given: the % may be the effect or the level left; conditions: route intraperitoneal; how it was run: as §4

Row | Compound | IC50 [1] [µM] | IC50 (Plasmodium falciparum [2]) [µM] | IC50 (Plasmodium falciparum [3]) [µM] | IC50 (HeLa) [µM] | IC50 (Plasmodium falciparum [4]) [µM] | selectivity ratio [6] | also measured
1 | CCNC(=O)ON(C)C(=O)CCC(c1ccc(F)c(F)c1)P(=O)(OCOC(=O)OC(C)C)OCOC(=O)OC(C)C (stereo not given) | > 1000 | 0.072 | 0.014 | 168 | 0.012 | 14000 | Activity (Plasmodium falciparum [5]): 0%
2 | CC(C)(C)C(=O)OCOP(=O)(CCCN(O)C=O)OCOC(=O)C(C)(C)C | – | 1.8 | 0.48 | – | 0.49 | – | –
3 | CCCCOC(=O)OCOP(=O)(OCOC(=O)OCCCC)C(CCC(=O)NO)c1ccc(F)c(F)c1 (stereo not given) | > 1000 | 0.1 | 0.039 | – | 0.009 | – | –
4 | CCCCOC(=O)OCOP(=O)(OCOC(=O)OCCCC)C(OCC(=O)N(C)O)c1ccc(F)c(F)c1 (stereo not given) | – | 0.031 | 0.014 | 190 | 0.009 | 21100 | –
5 | CCN(CC)CCCC(C)Nc1ccnc2cc(Cl)ccc12 (stereo not given) [CHLOROQUINE] | – | – | – | – | – | – | Activity (Plasmodium falciparum [7]): 90%; Activity (Plasmodium falciparum [8]): 90%
6 | O[C@@H](c1cc(C(F)(F)F)nc2c(C(F)(F)F)cccc12)[C@H]1CCCCN1 (relative stereo) [(S,R)-MEFLOQUINE] | – | – | – | – | – | – | Activity (Plasmodium berghei [9]): 99.9%; Survival (Plasmodium berghei [10]): 29 days
7 | CC(C)OC(=O)OCOP(=O)(OCOC(=O)OC(C)C)C(CCC(=O)N(C)O)c1ccc(F)c(F)c1 (stereo not given) | 887 | – | 0.008 | – | 0.007 | – | –
8 | CCOC(=O)ON(C)C(=O)CCC(c1ccc(F)c(F)c1)P(=O)(OCOC(=O)OC(C)C)OCOC(=O)OC(C)C (stereo not given) | > 1000 | 0.13 | 0.028 | 205 | 0.018 | 11400 | –
9 | CC(=O)N(O)CCCP(=O)(O)O [FR-900098] | 0.015 | 0.35 | 0.16 | – | 0.16 | – | –
10 | O=C(CCC(c1ccc(F)c(F)c1)P(=O)(O)O)NO (stereo not given) | 0.0028 | 0.21 | – | – | 0.65 | – | –
11 | CC(=O)ON(C)C(=O)CCC(c1ccc(F)c(F)c1)P(=O)(OCOC(=O)OC(C)C)OCOC(=O)OC(C)C (stereo not given) | – | 0.061 | 0.013 | 188 | 0.008 | 23500 | –
12 | C[C@H]1[C@H](OC(=O)CCC(=O)O)O[C@@H]2O[C@@]3(C)CC[C@H]4[C@H](C)CC[C@@H]1[C@@]24OO3 [ARTESUNATE] | – | – | – | – | – | – | Activity (Plasmodium berghei [9]): 99%; Activity (Plasmodium falciparum [7]): 90%; Activity (Plasmodium falciparum [8]): 90%; Survival (Plasmodium berghei [10]): 10 days
13 | CN(O)C(=O)CCC(c1ccc(F)c(F)c1)P(=O)(O)O (stereo not given) | 0.0034 | 0.083 | – | > 1000 | – | > 2500 | Activity (Plasmodium falciparum [11]): 0%; Survival (Plasmodium berghei [12]): 6.7 days; Survival (Plasmodium berghei [13]): 6 days; Activity (Plasmodium berghei [14]): 57%; Activity (Plasmodium berghei [15]): 62%
14 | CC(C)OC(=O)OCOP(=O)(OCOC(=O)OC(C)C)C(CCC(=O)N(C)OC(=O)C(C)(C)C)c1ccc(F)c(F)c1 (stereo not given) | > 1000 | 0.22 | 0.043 | – | 0.034 | – | –
15 | CC(C)OC(=O)OCOP(=O)(OCOC(=O)OC(C)C)C(OCC(=O)N(C)O)c1ccc(F)c(F)c1 (stereo not given) | – | 0.031 | 0.035 | – | 0.029 | – | –
16 | CC(=O)N(O)CCCP(=O)(OCOC(=O)C(C)(C)C)OCOC(=O)C(C)(C)C | – | – | 0.041 | – | 0.028 | – | –
17 | CN(O)C(=O)COC(c1ccc(F)c(F)c1)P(=O)(O)O (stereo not given) | 0.012 | 0.52 | – | > 1000 | – | > 7690 | –
18 | CC(C)OC(=O)OCOP(=O)(OCOC(=O)OC(C)C)C(CCC(=O)NO)c1ccc(F)c(F)c1 (stereo not given) | > 1000 | – | 0.049 | – | 0.029 | – | –
19 | O=CN(O)CCCP(=O)(O)O [FOSMIDOMYCIN] | 0.16 | 1.3 | – | – | – | – | –
20 | CCCCOC(=O)OCOP(=O)(OCOC(=O)OCCCC)C(CCC(=O)N(C)O)c1ccc(F)c(F)c1 (stereo not given) | > 1000 | – | 0.013 | 190 | 0.005 | 38000 | –
